Measured values reported in PubChem BioAssay.
Calls of active or inactive are those of the source.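 How the source made its calls, unless noted: active means current rise at least 3 SD above the untreated control mean in each of two repeat wells; inactive means the rest.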

What was measured:
[1] = thallium flux activation in parental CHO cells, counter-screen for KCNQ1 potentiator project (AID 493006;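 active means duplicate-averaged activation above buffer control mean plus 5 SD of those controls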;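 on activation: fluorescence ratio of max minus min over baseline after K+ and Tl+ depolarization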); details: parental CHO-K1 cells, FluxOR thallium flux, at 10 µM; stronger effect = higher value
Procedure, shortened: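 Material: untransfected host CHO-K1 cells with FluxOR thallium dye. Timing: overnight 37 °C plating, 90 min RT dye, 20 min compound. Detection: kinetic FluxOR fluorescence, 10 s baseline, 110 s after stimulus. Read-out basis: max-minus-min fluorescence over baseline, percent of buffer-to-R-L3 span. Replicates: duplicate wells per compound, percent values averaged.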

[2] = biological target: Potassium voltage-gated channel subfamily KQT member 1 (Homo sapiens) (UniProt P51787); experiment: KCNQ1 potassium channel potentiators, confirmation, FluxOR thallium flux, CHO cells, duplicates (AID 493007;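 active means potentiation averaged over duplicate wells exceeding buffer-only control mean by more than 3 SD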;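 on outcome: cells depolarized by a potassium plus thallium sulfate stimulus after compound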); details: KCNQ1 cell line, FluxOR thallium flux fluorescence, at 10 µM; stronger effect = higher value, % of reference activator effect, buffer zero
Chain of Potassium voltage-gated channel subfamily KQT member 1 (Homo sapiens) (P51787 whole entry, looked up): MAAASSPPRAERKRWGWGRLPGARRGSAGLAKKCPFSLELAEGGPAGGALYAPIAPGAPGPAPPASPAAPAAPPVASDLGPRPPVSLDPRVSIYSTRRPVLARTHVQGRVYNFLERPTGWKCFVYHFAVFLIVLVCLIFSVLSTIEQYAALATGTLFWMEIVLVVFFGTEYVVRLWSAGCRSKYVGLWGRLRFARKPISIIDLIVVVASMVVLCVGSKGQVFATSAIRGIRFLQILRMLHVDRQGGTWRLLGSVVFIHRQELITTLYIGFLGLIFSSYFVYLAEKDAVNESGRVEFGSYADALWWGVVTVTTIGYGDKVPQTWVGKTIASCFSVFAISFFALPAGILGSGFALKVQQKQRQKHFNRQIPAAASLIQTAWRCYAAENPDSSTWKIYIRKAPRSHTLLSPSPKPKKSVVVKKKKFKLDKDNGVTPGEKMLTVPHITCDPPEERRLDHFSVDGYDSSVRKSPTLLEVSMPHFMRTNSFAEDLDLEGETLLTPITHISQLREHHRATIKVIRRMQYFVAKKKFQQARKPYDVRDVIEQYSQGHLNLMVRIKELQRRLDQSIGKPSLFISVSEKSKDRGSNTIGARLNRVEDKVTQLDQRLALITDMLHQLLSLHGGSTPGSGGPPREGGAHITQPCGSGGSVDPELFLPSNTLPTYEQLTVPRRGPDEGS
Procedure, shortened: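 Test system – KCNQ1-expressing CHO cell line · Incubation – FluxOR dye loading 90 min, compound exposure 20 min, room temperature · Detection – FluxOR Tl+ flux fluorescence, 10 s baseline plus 110 s recording · Controls – buffer-only wells as 0% and R-L3 activator as 100%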

[3] = biological target: Potassium voltage-gated channel subfamily KQT member 2 (Rattus norvegicus) (UniProt O88943); experiment: rat KCNQ2 channel potentiation, selectivity assay for KCNQ1 potentiator project, KCNQ2-CHO-K1 cells (AID 493009;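 active means mean duplicate potentiation above the buffer control mean plus 5 SD of buffer wells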;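 further: assay conditions were tuned for KCNQ1 rather than KCNQ2 modulators; signal is max minus min fluorescence divided by baseline after thallium stimulus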); details: FluxOR thallium flux fluorescence, at 10 µM; stronger effect = higher value, scaled: buffer 0, activator control 100
Chain of Potassium voltage-gated channel subfamily KQT member 2 (Rattus norvegicus) (O88943 whole entry, looked up): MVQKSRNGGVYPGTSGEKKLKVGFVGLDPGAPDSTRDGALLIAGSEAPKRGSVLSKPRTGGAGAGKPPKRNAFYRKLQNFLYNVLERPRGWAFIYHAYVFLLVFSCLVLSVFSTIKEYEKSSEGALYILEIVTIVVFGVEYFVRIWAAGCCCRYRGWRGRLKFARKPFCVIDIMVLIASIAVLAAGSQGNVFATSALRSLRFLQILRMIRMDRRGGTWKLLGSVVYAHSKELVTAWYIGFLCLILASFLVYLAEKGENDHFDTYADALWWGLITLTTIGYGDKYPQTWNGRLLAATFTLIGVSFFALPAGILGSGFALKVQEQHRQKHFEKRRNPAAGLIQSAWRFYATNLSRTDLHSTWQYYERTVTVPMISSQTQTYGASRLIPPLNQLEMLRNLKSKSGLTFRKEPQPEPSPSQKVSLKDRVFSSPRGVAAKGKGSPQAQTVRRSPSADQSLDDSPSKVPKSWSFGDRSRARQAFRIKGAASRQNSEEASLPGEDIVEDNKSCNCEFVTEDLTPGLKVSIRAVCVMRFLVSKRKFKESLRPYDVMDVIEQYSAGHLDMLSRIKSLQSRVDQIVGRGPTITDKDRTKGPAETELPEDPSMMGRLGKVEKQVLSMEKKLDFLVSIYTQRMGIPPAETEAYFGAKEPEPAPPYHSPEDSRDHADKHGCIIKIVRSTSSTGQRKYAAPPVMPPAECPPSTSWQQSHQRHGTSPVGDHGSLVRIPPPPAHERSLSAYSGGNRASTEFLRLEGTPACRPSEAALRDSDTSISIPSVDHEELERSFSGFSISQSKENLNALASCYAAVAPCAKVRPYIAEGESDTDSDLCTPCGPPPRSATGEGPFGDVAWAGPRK

[4] = biological target: Potassium voltage-gated channel subfamily KQT member 1 (Homo sapiens) (UniProt P51787); experiment: KCNQ1 channel current potentiators, confirmation, orthogonal assay for KCNQ1 potentiator project, IonWorks patch clamp, KCNQ1-CHO cells (AID 493184); details: automated patch clamp current, at 10 µM; stronger effect = higher value
Procedure, shortened: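 Read-out: Percent current increase versus pre-compound level | Assay system: CHO cells carrying KCNQ1 | Measured by: Automated perforated-patch electrophysiology | Medium: External bath solution at pH 7.4 | Dosing: One dose, 10 µM final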

SMILES | outcome [1] | outcome [2] | outcome [3] | outcome [4] | activation [1] | potentiation [2] | potentiation [3]
Cc1ccc(-c2nc3ncccc3o2)cc1NC(=O)c1cccnc1 | inactive | inactive | inactive | inactive |  |  | 
COc1ccc(C2C(C(=O)c3ccccc3)=C(C)Nc3nc4ccccc4n32)cc1OC (stereo not given) | inactive | inactive | inactive | inactive |  |  | 
CC(Oc1ccc(Br)cc1)c1nc2c3ccccc3nc(=S)n2[nH]1 (stereo not given) |  |  |  | inactive | 227% (active) | 45.5% (active) | 178% (active)
O=C1OC(c2ccc(F)cc2)=N/C1=C\c1ccc(Br)o1 |  |  |  | inactive | 228% (active) | 80.5% (active) | 266% (active)
CCN1C(=O)/C(=C/c2ccc(C)s2)NC1=S |  |  |  | inactive | 208% (active) | 57.5% (active) | 258% (active)
